Measured values taken from publication PMC11231753 (Biofilm, 2024).
In brackets after ≈: the same amount, converted by molar mass. Each block holds one molecule with its values, some of them ahead of it.

Tests used:
[1] = test system: C. violaceum 6267; assay: MIC by broth microdilution against C. violaceum 6267; type: cell-based, Chromobacterium violaceum
Method in brief: (§1)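 Strains maintained in LB (1 % peptone, 0.5 % yeast extract, 0.5 % NaCl). Broth microdilution in 96-well plates: 10⁶ CFU/mL exposed to serial two-fold dilutions of the test extract, overnight at 37 °C. MIC taken as the lowest concentration inhibiting growth. Amoxicillin-clavulanate and imipenem served as positive controls. Run in triplicate.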

[2] = test system: violacein production by C. violaceum 6267; assay: Quantitative anti-QS assay: inhibition of violacein production in 96 well plates; type: cell-based, Chromobacterium violaceum
[3] = test system: P. aeruginosa PAO1; assay: MIC by broth microdilution against P. aeruginosa PAO1; type: cell-based, Pseudomonas aeruginosa
Method in brief: as §1

[4] = test system: P. aeruginosa PAO1 biofilm formation; assay: Inhibition of biofilm formation; type: cell-based, Pseudomonas aeruginosa; conditions: comparison of Fig. 5A, concentration not given
Method in brief: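 Biofilm grown in LB broth with 10⁵ CFU/mL PAO1 and serial dilutions of the test extract (7.81–500 μg/mL) at 37 °C overnight. Amoxicillin-clavulanate (3.9–250 μg/mL) and imipenem (0.015–0.97 μg/mL) served as reference antibiotics. Biomass was stained with crystal violet and read at 600 nm to give percent inhibition. Biofilm cells were also viewed by inverted microscope. Run in triplicate; mean ± standard deviation.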

[5] = test system: P. aeruginosa; conditions: cited from earlier work
[6] = test system: Klebsiella pneumoniae, Proteus mirabilis, Pseudomonas aeruginosa, and Shigella flexineri; conditions: cited from earlier work

SMILES: O=C/C=C/c1ccccc1 [Cinnamaldehyde]
MIC ([1]; Chromobacterium violaceum, 6267, read-out: MIC C. violaceum): 31.2 µg/mL (≈ 236 µM)
MIC C. violaceum ([1]; broth microdilution): 31.25 µg/mL (≈ 236 µM)
Anti-QS activity (concentration inhibiting violacein production) ([2]; C. violaceum 6267): 7.81 µg/mL
percentage of inhibition (violacein production) ([2]; at the anti-QS concentration printed beside the value): 87.8 ± 2.32%
Inhibition of violacein production ([2]; ½ MIC (n-BuOH fraction 125 μg/mL; ethanolic extract 250 μg/mL)): 93.4%

MIC ([3]; Pseudomonas aeruginosa, PAO1, read-out: MIC P. aeruginosa PAO1): 31.2 µg/mL (≈ 104 µM)
MIC P. aeruginosa PAO1 ([3]; broth microdilution, overnight 37 °C): 31.25 µg/mL (≈ 104 µM)
SMILES: C[C@@H](O)[C@H]1C(=O)N2C(C(=O)O)=C(SCCN=CN)C[C@H]12 [Imipenem, imipenem]
Antibiofilm effect, percentage of inhibition [4]: 47.24%

SMILES: O=c1c(O)c(-c2cc(O)c(O)c(O)c2)oc2cc(O)cc(O)c12 [myricetin]
MIC against P. aeruginosa ATCC 27853 [5]: 256 µg/mL (≈ 804 µM)
Concentration inhibiting bacterial growth of various Gram-negative bacteria [6]: 30 µg/mL
